Test results published in PubChem BioAssay AID602424 (Sanford-Burnham Center for Chemical Genomics, 2012).
The source made the active and inactive calls.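 How the source made its calls: active means IC50 at or below 20 µM; inactive means the rest.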

Biological target: Glucose-6-phosphate 1-dehydrogenase (Homo sapiens) (UniProt P11413)
Assay: blockers of human G6PD activity – biochemical, fluorescence, dose response, set 4, selectivity assay for PfG6PD antimalarial inhibitor project, SAR follow-up (AID 602424)
Settings: recombinant human G6PD, NADPH-diaphorase-resazurin fluorescence
Method in brief: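 Schedule: 90 min enzyme reaction at room temperature, in dark / Test system: human glucose-6-phosphate dehydrogenase enzyme (hG6PD) / Control set: no-substrate wells as low control / Signal: diaphorase-coupled resazurin fluorescence from NADPH, excitation 530 nm, emission 590 nm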

Sequence of Glucose-6-phosphate 1-dehydrogenase (Homo sapiens) (P11413 whole entry, looked up): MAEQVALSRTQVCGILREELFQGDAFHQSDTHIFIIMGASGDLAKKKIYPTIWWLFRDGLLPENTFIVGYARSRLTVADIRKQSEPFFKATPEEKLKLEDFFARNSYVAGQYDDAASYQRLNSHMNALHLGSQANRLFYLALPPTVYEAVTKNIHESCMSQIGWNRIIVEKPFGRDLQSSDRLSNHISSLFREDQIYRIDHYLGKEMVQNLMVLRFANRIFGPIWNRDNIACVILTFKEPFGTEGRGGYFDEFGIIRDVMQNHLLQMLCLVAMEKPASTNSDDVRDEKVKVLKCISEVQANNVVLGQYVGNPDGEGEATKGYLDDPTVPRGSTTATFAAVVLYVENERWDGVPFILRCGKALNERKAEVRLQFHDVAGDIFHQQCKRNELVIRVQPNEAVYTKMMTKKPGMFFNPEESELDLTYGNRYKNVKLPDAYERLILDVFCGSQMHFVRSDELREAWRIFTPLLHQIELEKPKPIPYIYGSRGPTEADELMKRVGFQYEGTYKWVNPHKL

Compound | IC50
O=C(NCC1CCCCN1)c1ccc2c(c1)NC(=O)c1ccccc1S2 (configuration not stated) | > 80 µM (inactive)
CCN1CCC[C@@H]1CNC(=O)c1ccc2c(c1)NC(=O)c1cc(F)ccc1S2 | > 80 µM (inactive)
CCCN1CCCCC1CNC(=O)c1ccc2c(c1)NC(=O)c1ccccc1S2 (configuration not stated) | > 80 µM (inactive)
CCN1CCC[C@@H]1CNC(=O)c1ccc2c(c1)NC(=O)c1ccccc1N2 | > 80 µM (inactive)
CCN1CCC[C@@H]1CNC(=O)c1ccc2c(c1)NC(=O)c1cccc(C)c1S2 | > 80 µM (inactive)
CCCCCCN1CCCC1CNC(=O)c1ccc2c(c1)NC(=O)c1ccccc1S2 (configuration not stated) | > 80 µM (inactive)
CCN1CCC[C@@H]1CNC(=O)c1ccc2c(c1)NC(=O)c1ccc(F)cc1S2 | > 80 µM (inactive)
CCN1CCC[C@@H]1CNC(=O)c1ccc2c(c1)NC(=O)c1cc(C)ccc1S2 | > 80 µM (inactive)

More lines, now with the values ahead:

IC50 | Compound
> 80 µM (inactive) | O=C(NC[C@H]1CCCN1)c1ccc2c(c1)NC(=O)c1ccccc1S2
> 80 µM (inactive) | CN1CCC(NC(=O)c2ccc3c(c2)NC(=O)c2ccccc2S3)C1 (configuration not stated)
> 80 µM (inactive) | CCN1CCCCC1CNC(=O)c1ccc2c(c1)NC(=O)c1ccccc1S2 (configuration not stated)
> 80 µM (inactive) | CN1CCCCC1CNC(=O)c1ccc2c(c1)NC(=O)c1ccccc1S2 (configuration not stated)
> 80 µM (inactive) | CCCCN1CCCC1CNC(=O)c1ccc2c(c1)NC(=O)c1ccccc1S2 (configuration not stated)
> 80 µM (inactive) | CCCN1CCC(NC(=O)c2ccc3c(c2)NC(=O)c2ccccc2S3)C1 (configuration not stated)
> 80 µM (inactive) | CN1CCCC1CNC(=O)c1ccc2c(c1)NC(=O)c1ccccc1S2 (configuration not stated)
> 80 µM (inactive) | CCCN1CCC[C@@H]1CNC(=O)c1ccc2c(c1)NC(=O)c1ccccc1S2
> 80 µM (inactive) | CCN1CCC(NC(=O)c2ccc3c(c2)NC(=O)c2ccccc2S3)C1 (configuration not stated)
